Measured values: ChEMBL document CHEMBL4725347, “Discovery of a Monoiodo Aza-BODIPY Near-Infrared Photosensitizer: in vitro and in vivo Evaluation for Photodynamic Therapy” (J Med Chem, 2020)
Active and inactive are the calls of the source. The rule behind the calls is not given here.

How the values were obtained:
[1] = Photostability of the compound in N,N-dimethylformamide assessed as compound degradation irradiated with 90 mW/cm2 light; format: physicochemical
[2] = Absorption property of the compound in isopropanol assessed as absorption coefficient by UV-visible spectrophotometric method; format: physicochemical
Summary of the method: (§1)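 Electronic absorption spectra recorded by UV-visible spectrophotometry at room temperature. Solvents were chloroform, isopropanol, acetonitrile, DMF, and PBS buffer containing 1% Cremophor EL/1,2-propanediol (10:3, v:v). Chloroform data were referenced to the non-halogenated parent dye.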

[3] = Absorption property of the compound in acetonitrile assessed as absorption coefficient by UV-visible spectrophotometric method; format: physicochemical; summary of the method: as §1
[4] = Absorption property of the compound in N,N-dimethylformamide assessed as absorption coefficient by UV-visible spectrophotometric method; format: physicochemical; summary of the method: as §1
[5] = Dark toxicity in human HeLa cells assessed as reduction in cell viability after 3 hrs by MTT assay; format: cell-based
Summary of the method: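 Compound was formulated with Cremophor EL/1,2-propanediol in PBS, filtered, and its concentration confirmed by UV-Vis. HeLa cells in DMEM with 10% FBS at 37 °C, 5% CO2 were seeded at 3×10^3 cells/well and adhered overnight. Cells were exposed to graded concentrations for 3 h without light, incubated 24 h, then MTT 0.5 mg/mL for 4 h; formazan dissolved in DMSO, A490 read.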

[6] = system: HeLa; experiment: Phototoxicity against human HeLa cells assessed as reduction in cell viability preincubated for 3 hrs followed by 54 J/cm2 light irradiation and measured after 24 hrs by MTT assay; format: functional, cell-based; conditions: light or radiation study
Summary of the method: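 PS formulated in PBS containing Cremophor EL/1,2-propanediol (10:3, v:v) after THF removal, filtered, with concentration confirmed by UV-Vis. Cells were grown in DMEM with 10% FBS and seeded at 3×10^3 per well overnight. They were incubated with PS for 3 h, irradiated at λ > 590 nm, kept 24 h at 37 °C, then given MTT (0.5 mg/mL, 4 h) with DMSO solubilization and A490 read-out.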

[7] = Dark toxicity in human SW480 cells assessed as reduction in cell viability after 3 hrs by MTT assay; format: cell-based
[8] = system: HeLa; experiment: Phototoxicity against human HeLa cells assessed as reduction in cell viability at 125 nM preincubated for 2 hrs followed by 5.4 to 108 J/cm2 light irradiation and measured after 24 hrs by MTT assay; format: functional, cell-based
[9] = Photostability of the compound in isopropanol assessed as compound degradation irradiated with 90 mW/cm2 light; format: physicochemical
[10] = Drug uptake in mitochondria of human HeLa cells at 5 uM incubated for 2 hrs under dark condition by mito-tracker green FM dye based laser confocal microscopic analysis; format: ADME
Summary of the method: (§2)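 HeLa cells adhered overnight on glass-bottom dishes and were loaded with 5 μM compound in the dark for 2 h. After PBS washes, cells were stained with Mito-Tracker Green FM 250 nM for 30 min, Lyso-Tracker Green 160 nM for 30 min, or ER-Tracker Green 2 μM for 45 min. Confocal imaging: trackers excited at 488 nm, collected 500–560 nm; compound excited at 633 nm, collected 650–740 nm.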

[11] = Drug uptake in endoplasmic reticulum of human HeLa cells at 5 uM incubated for 2 hrs under dark condition by ER tracker green dye based laser confocal microscopic analysis; format: ADME, subcellular; summary of the method: as §2
[12] = system: HeLa; experiment: Induction of apoptosis in human HeLa cells assessed as early apoptotic cells at 40 nM preincubated for 3 hrs followed by 54 J/cm2 light irradiation and measured after 24 hrs by Annexin-V-FITC/propidium iodide staining based flow cytometry (reference value: 0.54%); format: functional
Summary of the method: (§3)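 HeLa cells in six-well plates were exposed to compound for 3 h, irradiated (λ > 590 nm), and incubated 24 h at 37 °C. Cells were then harvested, washed with PBS, and stained with annexin V-FITC/PI for 20 min at room temperature before immediate flow cytometry. Untreated, unirradiated cells served as control.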

[13] = system: HeLa; experiment: Induction of apoptosis in human HeLa cells assessed as viable cells at 200 nM preincubated for 3 hrs followed by 27 J/cm2 light irradiation and measured after 24 hrs by Annexin-V-FITC/propidium iodide staining based flow cytometry (reference value: 90.74%); format: functional; conditions: light or radiation study, read-out: Activity; summary of the method: as §3
[14] = system: HeLa; experiment: Induction of apoptosis in human HeLa cells assessed as early apoptotic cells at 200 nM preincubated for 3 hrs followed by 27 J/cm2 light irradiation and measured after 24 hrs by Annexin-V-FITC/propidium iodide staining based flow cytometry (reference value: 0.54%); format: functional; summary of the method: as §3
[15] = system: HeLa; experiment: Induction of apoptosis in human HeLa cells assessed as necrotic cells at 200 nM preincubated for 3 hrs followed by 27 J/cm2 light irradiation and measured after 24 hrs by Annexin-V-FITC/propidium iodide staining based flow cytometry (reference value: 2.8%); format: functional; summary of the method: as §3
[16] = system: HeLa; experiment: Induction of apoptosis in human HeLa cells assessed as viable cells at 200 nM preincubated for 3 hrs followed by 54 J/cm2 light irradiation and measured after 24 hrs by Annexin-V-FITC/propidium iodide staining based flow cytometry (reference value: 90.74%); format: functional; conditions: light or radiation study, read-out: Activity; summary of the method: as §3
[17] = system: HeLa; experiment: Induction of reactive oxygen species generation in human HeLa cells at 2.5 uM incubated for 3 hrs prior to H2DCFDA addition for 20 mins followed by 54 J/cm2 light irradiation by microplate reader analysis relative to dark treated cells; format: functional
Summary of the method: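 HeLa cells were exposed to 0.004, 0.02, 0.10, 0.5 or 2.5 μM for 3 h, washed, and loaded with H2DCFDA 10 μM in PBS for 20 min at 37 °C. After washing, cells in PBS were irradiated with 54 J/cm² (λ > 590 nm) or kept dark. Fluorescence was read by confocal microscopy and by plate reader (ex 485/em 538 nm).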

[18] = Drug uptake in human HeLa cells xenografted Balb/c nu/nu mouse spleen at 2 mg/kg, iv measured within 1 hr by fluorescence imaging analysis; format: ADME, organism-based; conditions: in vivo
Summary of the method: (§4)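 Female Balb/c nu/nu mice bore subcutaneous HeLa tumors (5×10^6 cells, right back) and received 2 mg/kg via tail vein. Living mice were imaged under isoflurane at time points (ex 680/em 720 nm, 1 s exposure). At set times mice were euthanized and heart, liver, spleen, lungs, kidneys and tumor imaged ex vivo; ROI quantified, mean ± SD, n = 3.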

[19] = Drug uptake in human HeLa cells xenografted Balb/c nu/nu mouse heart at 2 mg/kg, iv measured after 3 hrs by fluorescence imaging analysis; format: ADME, organism-based; conditions: in vivo; summary of the method: as §4
[20] = system: HeLa; experiment: Antitumor activity against human HeLa cells xenografted in Balb/c nu/nu mouse assessed as tumor growth inhibition at 2 mg/kg, iv pretreated for 15 mins followed by 54 J/cm2 light irradiation for 10 mins and measured after 24 days; format: functional, organism-based
Summary of the method: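 Female Balb/c nu/nu mice with subcutaneous HeLa tumors (5×10^6 cells) reaching 80–100 mm³ on day 7 were randomized, n = 5 per group. Mice received 2 mg/kg by tail vein, or saline for controls. After 15 min the tumor was irradiated once with 54 J/cm² (75 W halogen lamp, >590 nm filter, 90 mW/cm², 10 min), unanaesthetized. Calipers every other day; V = 0.5×L×W²; body weight tracked.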

- Stabilty [1]: Unstable
- Activity [2]: 59300 M⁻¹ cm⁻¹
- Activity [3]: 59300 M⁻¹ cm⁻¹
- Activity [4]: 59300 M⁻¹ cm⁻¹
- Stabilty [9]: Stable
- Drug uptake [10]: Active
- Drug uptake [11]: Active
- Drug uptake [18]: Active
- Drug uptake [19]: Active
SMILES: COc1ccc(C2=[N+]3C(=Nc4c(-c5ccccc5)cc(-c5ccc(OC)cc5)n4[B-]3(F)F)C(c3ccccc3)=C2I)cc1
- IC50 at 3 h [5]: > 50 µM
- IC50 [6]: 0.076 µM
- IC50 at 3 h [7]: > 50 µM
- Activity [8]: Active
- Activity [12]: 10.68%
- viability at 0.2 µM [13]: 42.9%
- Activity [14]: 20.46%
- Activity [15]: 21.64%
- viability at 0.2 µM [16]: 8.15%
- fold change (FC) [17]: 77
- TGI [20]: Active
